Laboratory results reported in ChEMBL document CHEMBL2417392, “Synthesis and broad spectrum antiviral evaluation of bis(POM) prodrugs of novel acyclic nucleosides” (Eur J Med Chem, 2013).

Tests used:
HEL = assay: Cytotoxicity against human HEL cells after 3 days by Coulter counting method; format: cell-based; conditions: 72 h
PBMC = assay: Cytotoxicity against human PBMC cells; format: cell-based
Hepatitis C virus = assay: Antiviral activity against HCV infected in Huh7 cells assessed as inhibition of viral RNA replication after 5 days by RT-PCR Assay; format: functional, Hepacivirus hominis, Huh-7
In short: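 Huh 7 Clone B cells carrying subgenomic HCV replicon RNA, seeded 3000 cells/well, compound added at 10 μM in triplicate right after seeding; 5 days at 37 °C, 5% CO2. Total RNA extracted; replicon RNA and rRNA internal control amplified by one-step multiplex real-time RT-PCR. Activity as ΔCt versus no-drug control (ΔCt 3.3 = 1-log reduction); ΔCt converted to fraction of starting material for % inhibition.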

[1] = system: Human immunodeficiency virus; assay: Antiviral activity against HIV infected in human CEM cells assessed as inhibition of HIV-induced CEM giant cell formation after 4 days by microscopy; conditions: Human immunodeficiency virus 1, CCRF-CEM, 96 h
Vero = assay: Cytotoxicity against african green monkey Vero cells; format: cell-based; conditions: chlorocebus sabaeus
CCRF-CEM = assay: Cytotoxicity against human CEM cells; format: cell-based
Human betaherpesvirus 5 = assay: Antiviral activity against human Cytomegalovirus AD169 infected in HEL cells assessed as inhibition of virus-induced cytopathicity after; format: functional, organism-based; conditions: Human betaherpesvirus 5, AD169, HEL

Row | SMILES | CC50 (HEL) [µM] | CC50 (PBMC) [µM] | inhibition (INH) (Hepatitis C virus) [%] | EC50 [1] [µM] | EC90 [1] [µM] | CC50 (Vero) [µM] | CC50 (CCRF-CEM) [µM] | EC50 (Human betaherpesvirus 5) [µM]
1 | Nc1ccn(C[C@@H](CO)OCP(=O)(O)O)c(=O)n1 [CIDOFOVIR] | > 350 |  |  |  |  |  |  | 
2 | CCCc1ccc(-c2cn(C/C=C/CP(=O)(OCOC(=O)C(C)(C)C)OCOC(=O)C(C)(C)C)nn2)cc1 |  | 35.9 | 95.6 | 31.6 | > 100 | 41 | 55.3 | 
3 | COc1cc(OC)cc(-c2cn(C/C=C/CP(=O)(OCOC(=O)C(C)(C)C)OCOC(=O)C(C)(C)C)nn2)c1 |  | > 100 | 20.8 | > 100 | > 100 | 86.8 | 68.2 | 
4 | COC(=O)c1nccn(C/C=C/CP(=O)(OCOC(=O)C(C)(C)C)OCOC(=O)C(C)(C)C)c1=O |  | > 100 | 76.9 | > 100 | > 100 | > 100 | > 100 | 
5 | CC(C)(C)C(=O)OCOP(=O)(C/C=C/Cn1cc(-c2cccs2)nn1)OCOC(=O)C(C)(C)C |  | 32.9 | 0.2 | 62.3 | > 100 | 17.1 | 31.6 | 
6 | CC(C)(C)C(=O)OCOP(=O)(C/C=C/Cn1cnc(C(N)=O)n1)OCOC(=O)C(C)(C)C |  | 58.3 | 73.9 | > 100 | > 100 | 86.8 | 41.8 | 
7 | CC(C)(C)C(=O)OCOP(=O)(C/C=C/Cn1cc(C(=O)O)nn1)OCOC(=O)C(C)(C)C |  | > 100 | 53.8 | > 100 | > 100 | > 100 | > 100 | 
8 | CC(C)(C)C(=O)OCOP(=O)(C/C=C/Cn1ccnn1)OCOC(=O)C(C)(C)C |  | 93.1 | 85.9 | > 100 | > 100 | 87.9 | 81.8 | 
9 | CC(C)(C)C(=O)OCOP(=O)(C/C=C/Cn1cc(CO)nn1)OCOC(=O)C(C)(C)C | 100 | 73.2 | 78.1 | > 100 | > 100 | 87.1 | 57.4 | 9.9
10 | CC(C)(C)C(=O)OCOP(=O)(C/C=C/Cn1ccnc(C(N)=O)c1=O)OCOC(=O)C(C)(C)C |  | > 100 | 60 | > 100 | > 100 | > 100 | > 100 | 
11 | CC(C)(C)C(=O)OCOP(=O)(C/C=C/Cn1cc(F)c(N)nc1=O)OCOC(=O)C(C)(C)C |  |  | 73.6 |  |  |  |  | 
12 | Nc1nc(O)c2ncn(COC(CO)CO)c2n1 [GANCICLOVIR] | > 350 |  |  |  |  |  |  | 
13 | CC(C)(C)C(=O)OCOP(=O)(C/C=C/Cn1cc(-c2ccc(F)cc2)nn1)OCOC(=O)C(C)(C)C |  | 61.9 | 84.3 | > 100 | > 100 | 47 | 31.6 | 
14 | CC(C)(C)C(=O)OCOP(=O)(C/C=C/Cn1cc(-c2ccc(OC(F)(F)F)cc2)nn1)OCOC(=O)C(C)(C)C |  | 19.6 | 60.6 | 55.2 | > 100 | 12.7 | 37.6 | 
15 | CCCCCCCCc1cn(C/C=C/CP(=O)(OCOC(=O)C(C)(C)C)OCOC(=O)C(C)(C)C)nn1 |  | 19.8 | 88.7 | > 100 | > 100 | 10.3 | 16.8 | 
16 | CC(C)(C)C(=O)OCOP(=O)(C/C=C/Cn1ccc(N)nc1=O)OCOC(=O)C(C)(C)C |  | > 100 | 80.4 | 70.4 | > 100 | > 100 | > 100 | 
17 | CC(C)(C)C(=O)OCOP(=O)(C/C=C/Cn1cc(-c2ccccc2)nn1)OCOC(=O)C(C)(C)C |  | 16 | 83.1 | 35.8 | > 100 | 15.6 | 31.6 | 
18 | CCCCCCc1ccc(-c2cn(C/C=C/CP(=O)(OCOC(=O)C(C)(C)C)OCOC(=O)C(C)(C)C)nn2)cc1 |  | 5.9 | 95 | 43.9 | > 100 | 10.4 | 16.1 | 
19 | CC(C)(C)C(=O)OCOP(=O)(C/C=C/Cn1cc(C(N)=O)nn1)OCOC(=O)C(C)(C)C |  | 62.4 | 86.5 | 70.5 | > 100 | 80.6 | 52.9 | 
